In brackets after ≈: the same amount, converted by molar mass. Read-outs that look alike come from different tables or passages of the source.
Legend:
[1] = system: E. faecalis KA247; experiment: Agar well-diffusion, inhibition zone; type: cell-based, Enterococcus faecalis; conditions: Enterococcus faecalis, KA247, read-out: Average diameter of inhibition zone (ZI)
Summary of the method: (§1)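 Clinical MDR isolates from complicated UTI patients. Suspensions were made in Tryptic Soya and Sabouraud broths from subcultures on Tryptic Soya and Sabouraud agar plates. Agar well diffusion followed CLSI guidelines, with test compounds applied at 10 μM in DMSO. Fosfomycin and fluconazole were positive controls and DMSO the negative control. Zone diameters were read in mm, in triplicate.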

[2] = system: S. aureus KA112; experiment: Agar well-diffusion, inhibition zone; type: cell-based, Staphylococcus aureus; conditions: Staphylococcus aureus, KA112, read-out: Average diameter of inhibition zone (ZI)
Summary of the method: as §1

[3] = system: E. coli KA780; experiment: Agar well-diffusion, inhibition zone; type: cell-based, Escherichia coli; conditions: for zone of inhibition at 10 µM: Escherichia coli, KA780, read-out: Average diameter of inhibition zone (ZI)
Summary of the method: as §1

[4] = system: P. mirabilis KA320; experiment: Agar well-diffusion, inhibition zone; type: cell-based, Proteus mirabilis; conditions: Proteus mirabilis, KA320, read-out: Average diameter of inhibition zone (ZI)
Summary of the method: as §1

[5] = system: C. albicans KA205; experiment: Agar well-diffusion, inhibition zone; type: cell-based, Candida albicans; conditions: Candida albicans, KA205, read-out: Average diameter of inhibition zone (ZI)
Summary of the method: as §1

[6] = system: C. tropicalis KA205; experiment: Agar well-diffusion, inhibition zone; type: cell-based, Candida tropicalis; conditions: Candida tropicalis, KA205, read-out: Average diameter of inhibition zone (ZI)
Summary of the method: as §1

[7] = system: E. faecalis KA247; experiment: Broth microdilution MIC and MBC; type: cell-based; conditions: Enterococcus faecalis, KA247, 24 h
[8] = system: S. aureus KA112; experiment: Broth microdilution MIC and MBC; type: cell-based; conditions: Staphylococcus aureus; for MIC: KA112, 24 h; for MBC: KA112, read-out: MBC/MIC
[9] = system: E. coli KA780; experiment: Broth microdilution MIC and MBC; type: cell-based; conditions: Escherichia coli; for MIC: KA780, 24 h; for MBC: KA780, read-out: MBC/MIC
[10] = system: P. mirabilis KA320; experiment: Broth microdilution MIC and MBC; type: cell-based; conditions: Proteus mirabilis; for MIC: KA320, 24 h; for MBC: KA320, read-out: MBC/MIC
[11] = system: C. albicans KA205; experiment: Broth microdilution MIC and MFC; type: cell-based; conditions: Candida albicans
[12] = system: C. tropicalis KA205; experiment: Broth microdilution MIC and MFC; type: cell-based; conditions: Candida tropicalis
[13] = system: fungal isolates; experiment: Broth microdilution MIC/MFC, fungal panel; type: cell-based
[14] = system: MDR bacterial and fungal isolates; experiment: Broth microdilution MIC/MBC/MFC, whole panel; type: cell-based; conditions: bactericidal/fungicidal if MBC or MFC not greater than four times the MIC
[15] = target: E. coli MurA enzyme (Escherichia coli, UniProt P0A749); experiment: MurA enzyme inhibition assay; type: biochemical; conditions: for remaining activity at 100 µM: read-out: RA (residual activity), at 100 μM
Chain of E. coli MurA enzyme (P0A749 whole entry): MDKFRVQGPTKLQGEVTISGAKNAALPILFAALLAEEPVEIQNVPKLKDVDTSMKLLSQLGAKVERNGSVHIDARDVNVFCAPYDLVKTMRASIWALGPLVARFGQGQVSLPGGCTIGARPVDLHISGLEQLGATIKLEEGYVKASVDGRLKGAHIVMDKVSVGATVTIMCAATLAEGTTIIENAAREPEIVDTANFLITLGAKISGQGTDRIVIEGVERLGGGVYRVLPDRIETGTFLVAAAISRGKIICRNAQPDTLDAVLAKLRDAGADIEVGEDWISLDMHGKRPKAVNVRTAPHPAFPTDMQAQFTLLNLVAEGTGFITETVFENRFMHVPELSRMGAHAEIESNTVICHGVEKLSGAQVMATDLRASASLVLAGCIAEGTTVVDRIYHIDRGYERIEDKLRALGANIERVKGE

[16] = system: BNL: mouse normal liver cells; experiment: SRB cytotoxicity assay on normal cells; type: cell-based
Summary of the method: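 Mouse normal liver BNL cells were grown in DMEM with 10% heat-inactivated FBS, penicillin and streptomycin, at 37 °C in 5% CO2. […] SRB assay: 10% TCA fixation at 4 °C for 1 h, 0.4% SRB for 10 min at room temperature, 1% acetic acid washes, 10 mM Tris solubilisation, absorbance at 540 nm. Mean of three, with SD.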

MIC [7] [µg/mL]	MIC [8] [µg/mL]	MIC [9] [µg/mL]	MIC [10] [µg/mL]	Compound	zone of inhibition at 10 µM [1] [mm]	zone of inhibition at 10 µM [2] [mm]	zone of inhibition at 10 µM [3] [mm]	zone of inhibition at 10 µM [4] [mm]	MBC [8] [µg/mL]	MBC [9] [µg/mL]	MBC [10] [µg/mL]	also measured
16 (≈ 26.4 µM)	8 (≈ 13.2 µM)	8 (≈ 13.2 µM)	16 (≈ 26.4 µM)	CCOP(=O)(OCC)C(Nc1nc2c(-c3ccc([N+](=O)[O-])cc3)nn(-c3ccccc3)c2s1)c1ccc(N(C)C)cc1 (stereo not shown) [Compound 4, Diethyl((4-(dimethylamino)phenyl)((3-(4-nitrophenyl)-1-phenyl-1H-pyrazolo[4,3-d]thiazol-5-yl)amino)methyl)phosphonate]	16 ± 0.8	17	17 ± 0.54	16 ± 0.34	2 (≈ 3.3 µM)	1 (≈ 1.65 µM)	1 (≈ 1.65 µM)	zone of inhibition at 10 µM [5]: 16 ± 0.67 mm; zone of inhibition at 10 µM [6]: 16 ± 0.54 mm; MIC ([11]; KA205, 24 h): 2 µg/mL (≈ 3.3 µM); MFC ([11]; KA205, read-out: MFC/MIC): 0.5 µg/mL (≈ 0.824 µM); MIC ([12]; KA205, 24 h): 2 µg/mL (≈ 3.3 µM); MFC ([12]; KA205, read-out: MFC/MIC): 1 µg/mL (≈ 1.65 µM); MFC [13]: 1 to 2 µg/mL (≈ 1.65 to 3.3 µM)
8 (≈ 57.9 µM)	8 (≈ 57.9 µM)	256 (≈ 1850 µM)	16 (≈ 116 µM)	C[C@@H]1O[C@@H]1P(=O)(O)O [FO, fosfomycin, reference compound]	17 ± 0.34	18 ± 0.32	11	19 ± 0.13	0.4 (≈ 2.9 µM)	1 (≈ 7.24 µM)	1 (≈ 7.24 µM)	Average diameter of inhibition zone (ZI) ([3]; 10 μM (DMSO), mean of three ± SEM): 11 ± 0.23 mm; bactericidal/fungicidal effect [14]: bactericidal and fungicidal activities; IC50 ([15]; IC50, preincubation 0 min): 52 ± 0.33 µM; IC50 ([15]; IC50, preincubation 10 min): 12.7 µM; RA (residual activity) ([15]; at 100 μM, preincubation 0 min): 52 ± 0.55%; remaining activity at 100 µM ([15]; preincubation 0 min): < 60%; remaining activity at 100 µM ([15]; preincubation 10 min): 10 ± 0.92%
				COc1cccc2c1C(=O)c1c(O)c3c(c(O)c1C2=O)C[C@@](O)(C(=O)CO)C[C@@H]3O[C@H]1C[C@H](N)[C@H](O)[C@H](C)O1 [DOX, Doxorubicin, reference compound]								IC50 [16]: 14.7 µM

From article PMC10685179 (RSC Advances, 2023)
